# Bioassay records (PubChem)
# Compounds with a hit are over-represented: about 1.4% of the library has one in this group of screens.
# hiPSC survival = enhancers of single-cell hiPSC survival, primary screen, ATPlite luminescence; 100% = ROCK inhibitor wells, 0% = DMSO; survival enhancement, % at 20 µM; 0.044% of 360,000 active; in the data active = survival enhancement above about 18%;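 also: cells exposed to compounds for 16 hours before the ATP read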
# SKN-1 block = suppressors of acrylamide-induced Pgst-4::GFP reporter in worms, primary screen, SKN-1 inhibitor project, whole organism, uHTS, GFP/RFP fluorescence ratio, strain VP596 | C. elegans VP596 Pgst-4::GFP/RFP ratio, 24 h | inhibition, % at 21.8 µM | 0.49% of 360,000 active | AID 624304, 2012;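 active = interference check ratio from 0.5 to 1.5 plus GFP to RFP signal ratio inhibition reaching or exceeding a fixed threshold, cut at about 30% in these data, passing the limit was not always enough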
# MT1-MMP act inh = blockers of MT1-MMP proenzyme processing, primary screen, HT1080 RFP-PRO-GFP cells, GFP/RFP fluorescence. Matrix metalloproteinase-14 (Homo sapiens), P50281. GFP/RFP ratio fluorescence, overnight; percent of plate control window, DMSO zero. AID 651647, 2012. 0.061% of 360,000 active. GFP/RFP ratio change, % at 20 µM;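 active = GFP/RFP ratio change of at least 30% with cell ATP level not reduced by more than half and red fluorescence within 50% of control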
#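 system = RFP-PRO-GFP reporter HT1080 cells | dosing = 20 µM single dose, 1% DMSO | timing = overnight cell settling, then overnight compound exposure, 37 °C, 5% CO2 | read-out basis = GFP/RFP fluorescence ratio | controls = DMSO and RFP-L50D-GFP cell wells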
# CendR NRP1 mod = modulators of CendR peptide binding to NRP-1, primary screen, biochemical, fluorescence polarization, uHTS; Neuropilin-1 (Homo sapiens), O14786; FAM-RPARPAR peptide binding to NRP-1; inhibition, % at 25 µM; 0.85% of 360,000 active; AID 602438, 2012;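 active = inhibition or corrected inhibition above about 18%, plus a signal ratio from 0.5 to 1.5, limit read from the data, passing the limit was not always enough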
# Starred values were filed as active, the others as inactive; x = no result given.
SMILES,hiPSC survival,SKN-1 block,MT1-MMP act inh,CendR NRP1 mod
CC(=O)Nc1ccc(-c2ccnc3c2CC(C(=O)Nc2cccnc2)O3)cc1 (stereo not drawn),-1,12,-4,27*
O=C1C=C(c2cccc3c2Oc2ccccc2S3)C[C@@H](c2ccc(Cl)cc2)C1,1,7,-4,29*
CCOc1ccc(OC(=O)c2ccc3c(=O)n4c(nc3c2)CCC4)cc1,0,2,-1,2
CCOc1ccc(S(=O)(=O)Nc2ccccc2SC)cc1,-1,-3,x,10
O=C(c1cc2ccccn2n1)N1CCN(c2cccc(C(F)(F)F)c2)CC1,0,5,1,-1
CN1CCN(C2=C(Cl)C(=O)N(c3ccc(Cl)cc3)C2=O)CC1,-1,0,-2,-27
NC(=O)CSc1nc(-c2ccccc2)nc2c1CCCC2,-1,0,-3,-11
Cc1ccc(C)c(C(=O)Cn2ncc(Cl)c(Cl)c2=O)c1,-6,8,-3,20*
O=[N+]([O-])c1ccc(-c2csc(N3CCc4ccccc4C3)n2)cc1,-2,11,2,-1
O=S1(=O)CC(c2ccccc2)=NN=C(c2ccccc2)C1,-3,36*,4,2
CCNC(=O)NC(=O)COC(=O)c1ccccc1SCC(=O)NC(=O)NCC,2,-7,35*,-19
Cc1cccc(OCCCC(=O)Nc2nc3ccccc3[nH]2)c1,0,5,-2,5
COc1ccc(C2C(C(C)=O)=C(C)N=c3s/c(=C\c4cc(C)n(C)c4C)c(=O)n32)c(OC)c1 (stereo not drawn),2,39*,-146,125
Cn1c(Cc2ccccc2)nnc1SCC(=O)Nc1ccccc1,0,6,-2,1
CC1CC(C)CN(S(=O)(=O)c2ccc(F)c(C(=O)NC3CCCCC3C)c2)C1 (stereo not drawn),0,15,0,-6
Cc1ccccc1Cn1nc(C)c(NC(=O)c2ccccc2)c1C,-1,-2,-1,8
CC1=C(C(=O)N2CCOCC2)CC(CC(=O)NCCc2ccccn2)C(=O)N1Cc1ccc(F)cc1 (stereo not drawn),0,11,3,1
Cc1nc(-c2cccc(NC(=O)C(C)Oc3ccccc3)c2)cs1 (stereo not drawn),-1,11,-1,5
COc1ccc(-c2cc(-c3cc(C)ccc3O)[nH]n2)cc1,-1,6,-13,-1
COc1ccccc1NC(=O)/C(C#N)=C/c1c(C)nn(-c2ccc(F)cc2)c1Cl,1,9,-4,-1
Cc1nc2ccc(NC(=O)[C@H](C)N3C(=O)C4CC=CCC4C3=O)cc2s1 (stereo partly drawn),0,-10,-4,19*
N=c1oc2ccccc2cc1-c1nc(-c2ccccc2)cs1,-2,58*,-3,0
CSc1nnc(-c2cc(Br)ccc2N=Cc2c(C)[nH]n(-c3ccccc3)c2=O)c(=O)[nH]1,-3,8,1,18*
O=C1Cc2cc(NS(=O)(=O)c3ccc(F)cc3)cc3c2N1CCC3,0,-1,7,-13
CCN1C(=O)N(CC)C(O)(c2ccccc2)C1(O)c1ccccc1 (stereo not drawn),4,-18,0,30*
SMILES,hiPSC survival,SKN-1 block,MT1-MMP act inh,CendR NRP1 mod
Cc1ccccc1N1CCN(C2CCCN(C(=O)CCN3CCCCO3)C2)CC1 (stereo not drawn),0,-8,0,26*
C=CCN1C=C2C(=O)C(C)(OC(=O)c3cnc4ccccc4n3)C(=O)C=C2C=C1/C=C/COC (stereo not drawn),2,3,5,31*
CN1CCC(N(C)CC(=O)Nc2ccccc2N2CCOCC2)CC1,2,40*,-1,-3
CCCn1c(SCc2ccccc2)nc2c1c(=O)[nH]c(=O)n2C,32*,6,2,-1
CNc1ccc(C=C2C=Cc3ccccc32)cc1,-3,82*,-2,-8
COc1ccc(/C=C2\CCCC3C2=NN(C(=O)c2scnc2C)C3c2ccc(OC)c(OC)c2)cc1OC (stereo not drawn),-2,12,-5,-16
CCOCC(=O)Nc1cccc(Br)c1,0,37*,-2,3
Nc1ccc(O)c2c1C(=O)c1ccccc1C2=O,0,63,59,34*
